Measurements: ChEMBL document CHEMBL1132194, “Synthesis and dopamine receptor modulating activity of novel peptidomimetics of L-prolyl-L-leucyl-glycinamide featuring alpha,alpha-disubstituted amino acids” (1999)
Where a SMILES comes first, the peptide text is derived from it. [ ]: non-standard residue; d: D form. Ac6c = NC1(C(=O)O)CCCCC1; Ac5c = NC1(C(=O)O)CCCC1; Deg = CCC(N)(CC)C(=O)O; Ac3c = NC1(C(=O)O)CC1

What was measured:
Type in all cases: functional
Rattus norvegicus [1] = assay: Effect (PLG inhibitor) on apomorphine-Induced rotational behavior in rats at a dose of 10.0 ug/Kg
Procedure, shortened: (§1)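 Rats carrying unilateral 6-hydroxydopamine lesions of the substantia nigra; test compound given ip, then apomorphine 0.25 mg/kg ip. Contralateral rotations counted over 10 min and expressed as percentage change from control rotational response; n = 5 per group; significance versus respective control group (p < 0.05, p < 0.01).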

Rattus norvegicus [2] = assay: Effect (PLG inhibitor) on apomorphine-Induced rotational behavior in rats at a dose of 1.0 ug/Kg; procedure, shortened: as §1
Rattus norvegicus [3] = assay: Effect (PLG inhibitor) on apomorphine-Induced rotational behavior in rats at a dose of 0.10 ug/Kg; procedure, shortened: as §1
Rattus norvegicus [4] = assay: Effect (PLG inhibitor) on apomorphine-Induced rotational behavior in rats at a dose of 0.01 ug/Kg; procedure, shortened: as §1

| Compound | Change (Rattus norvegicus [1]) [%] | Change (Rattus norvegicus [2]) [%] | Change (Rattus norvegicus [3]) [%] | Change (Rattus norvegicus [4]) [%] |
| --- | --- | --- | --- | --- |
| NC(=O)CN1CC[C@@H](NC(=O)[C@@H]2CCCN2)C1=O | 191 | 75 | 20 | – |
| NC(=O)C1(N2CC[C@@H](NC(=O)[C@@H]3CCCN3)C2=O)CCCCC1 | -2 | 19 | 1 | 7 |
| CCC(CC)(C(N)=O)N1CC[C@@H](NC(=O)[C@@H]2CCCN2)C1=O | 8 | 17 | -3 | 2 |
| NC(=O)C1(N2CC[C@@H](NC(=O)[C@@H]3CCCN3)C2=O)CCCC1 | -4 | 19 | -5 | 4 |
| NC(=O)C1(N2CC[C@@H](NC(=O)[C@@H]3CCCN3)C2=O)CC1 | 4 | -8 | 10 | -6 |
| CC(C)C[C@H](NC(=O)[C@@H]1CCCN1)C(=O)NC1(C(N)=O)CC1 (H-Pro-Leu-[Ac3c]-NH2) | -7 | 8 | 18 | 15 |
| CC(C)C[C@H](NC(=O)[C@@H]1CCCN1)C(=O)NC1(C(N)=O)CCCC1 (H-Pro-Leu-[Ac5c]-NH2) | -26 | 5 | -1 | -15 |
| CC(C)C[C@H](NC(=O)[C@@H]1CCCN1)C(=O)NC1(C(N)=O)CCCCC1 (H-Pro-Leu-[Ac6c]-NH2) | -25 | -2 | 14 | -2 |
| CCC(CC)(NC(=O)[C@H](CC(C)C)NC(=O)[C@@H]1CCCN1)C(N)=O (H-Pro-Leu-[Deg]-NH2) | 1 | 56 | 31 | 6 |
